Assay results published in PubChem BioAssay AID540295 (The Scripps Research Institute Molecular Screening Center, 2011).
In all, about 360,000 compounds went through this assay and about 1,700 (0.47%) were called active.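 The calls were made as follows: active = inhibition above its plate's cutoff, the mean of tested wells on that plate plus 3 SD (cut at about 29% in these data); inactive = the rest.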 For the sample, actives were picked, then their nearest neighbours and some compounds at random.

What follows are molecules tested against Melanocortin receptor 4 (Homo sapiens) (UniProt P32245) (assay: blockers of MC4R Gs-cAMP response – cell-based, TR-FRET, antagonist arm of biased-ligand search, primary screen (AID 540295;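 also: 0% = Melanotan II alone and 100% = Melanotan II plus saturating MCL0020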)). Settings: MC4R-expressing cells, MTII-stimulated cAMP, LANCE TR-FRET; at 6.5 µM; stronger effect = higher value.
In short: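 Material: human MC4R-expressing U2OS cells. Probe or stimulus: Melanotan II challenge. Dosing: 6.5 µM single dose. Times: 30-min compound, 1-h challenge, 1-h detection, room temperature. Technique: TR-FRET with Eu-cAMP and labeled anti-cAMP, 671 nm. Replication: singlicate.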

Sequence of Melanocortin receptor 4 (Homo sapiens) (P32245 whole entry, looked up): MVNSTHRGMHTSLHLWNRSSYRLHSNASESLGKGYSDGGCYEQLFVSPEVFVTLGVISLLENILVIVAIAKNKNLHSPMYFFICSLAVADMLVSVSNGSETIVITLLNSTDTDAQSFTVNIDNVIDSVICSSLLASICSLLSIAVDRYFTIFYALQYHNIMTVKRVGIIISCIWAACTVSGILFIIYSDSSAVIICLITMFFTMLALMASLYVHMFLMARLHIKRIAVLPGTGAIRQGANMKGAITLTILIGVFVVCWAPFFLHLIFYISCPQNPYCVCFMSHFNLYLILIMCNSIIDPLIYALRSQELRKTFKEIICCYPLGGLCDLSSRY

inhibition, inactive:
Cc1cccc(-c2nc3c(c(SCC(=O)N4CCOCC4)n2)CCCC3)c1 3.91%
COC(=O)[C@@H](Cc1ccccc1)NC(=O)NCCc1ccccc1 23.7%
CCOC(=O)C1=CN(Cc2ccc(Br)cc2)S(=O)(=O)NC1C (stereo unspecified) 1.79%
CC(C)(C)C1CCC(OC(=O)CCC(=O)Nc2ccccc2)CC1 (stereo unspecified) 2.76%
COc1ccccc1NC(=O)/C=C/C(N)=O 21%
O=C(c1cnc(Cl)c(Cl)c1)N1CCN(S(=O)(=O)c2ccc(F)cc2)CC1 19.3%
CCC1CCCCN1C(=S)Nc1ccc(S(=O)(=O)Nc2ncccn2)cc1 (stereo unspecified) -1.16%
COc1ccc(N)cc1NC(=O)CN1CCOCC1 -2.41%
Cc1ccc(S(=O)(=O)N(CC(=O)NCc2ccco2)c2ccccc2C)cc1 12.4%
COC(=O)COc1ccc(C2NC(=O)NC(C)=C2C(=O)NCc2ccccc2)cc1OC (stereo unspecified) 21.9%
CC(=O)c1cccc(NC(=O)C2CCCN(S(=O)(=O)c3cccc4nonc34)C2)c1 (stereo unspecified) 0.67%
COc1ccc(NS(=O)(=O)c2ccc(N3CCOCC3)c(NC(=O)/C=C/C(=O)O)c2)cc1 0.91%
O=C(OCC(=O)N1CCCC1)c1ccc(Cl)nc1 -3.4%
CCCS(=O)(=O)NC(=O)C1(C)CCCN(C(=O)c2ccnc(Cl)c2)C1 (stereo unspecified) -1.37%
Cc1cc(C)cc(Oc2c(C(F)(F)F)oc3cc(OCC(=O)O)ccc3c2=O)c1 -2.27%
COc1ccc(CCNC(=O)c2c(C)nn(-c3ccccc3)c2Cl)cc1 13.4%
CCOC(=O)C(CC)Sc1ncnc2c1nnn2-c1ccc(F)cc1 (stereo unspecified) 9.91%
CCOCc1nnc(NC(=O)CCS(=O)(=O)Cc2ccccc2)s1 4.21%
O=S(=O)(Cc1noc(-c2ccc(OC(F)(F)F)cc2)n1)c1ccc(F)cc1 4.42%
CCCCCOc1ccc(/C=C/C(=O)NCCc2nc3ccccc3[nH]2)cc1OC 6.2%
CC(C)Nc1nc(NCCOc2ccccc2Cl)c2sccc2n1 -7.14%
Cc1cc(C)c(NC(=O)CN2C(=O)NC(Cc3ccccc3)C2=O)c(C)c1 (stereo unspecified) -8.57%
CN(C)c1ccc(C2Nc3ccccc3C(=O)N2NS(=O)(=O)c2ccccc2)cc1 (stereo unspecified) -6.61%
Cc1sc2nc(-c3ccccc3F)oc(=O)c2c1C 2.06%
CN(CC(=O)NC1CCCC1)S(=O)(=O)c1cnc[nH]1 -1.7%
O=C(Nc1nn(Cc2ccccc2F)cc1Br)c1cccs1 11.3%
COc1ccc(CCCNC(=O)C2Cc3c(-c4cccc(C(N)=O)c4)ccnc3O2)cc1 (stereo unspecified) 2.69%
CC1(C)CC(N2CCN(C(c3ccccc3)c3ccccc3)CC2)=CC(=[N+]2CCCCC2)C1 5.45%
O=C(c1ccc(Cl)c(S(=O)(=O)N2CCCCCC2)c1)N1CCN(c2ccc(O)cc2)CC1 -1.58%
CCOC(=O)c1c(C(C#N)C#N)cc(C)nc1C 1.49%
Cc1ccc([N+](=O)[O-])cc1S(=O)(=O)N1CCCN(C)CC1 -8.59%
CN(C)C(=O)c1cccc(-c2cnc3c(NC=O)cc(-c4ccc(F)cc4)cn23)c1 -2.24%
Cc1cc(C)c2nc(-c3cccnc3)cc(C(=O)Nc3ccc(S(=O)(=O)Nc4onc(C)c4C)cc3)c2c1 19.9%
CCCCCCCC(=O)OC(CN1CCCCCC1)CN1CCCC1=O (stereo unspecified) 3.62%
CCC1CCCCN1CCCNC(=O)c1cc2c(Cl)nc3ccccc3c2s1 (stereo unspecified) -9.04%
CCCC(NC(=O)c1ccccc1)c1nc2ccccc2n1Cc1ccc(C(=O)OC)o1 (stereo unspecified) -3.45%
CCCCOc1ccc(C(=O)N/C(=C/C=C/c2ccccc2)C(=O)N2CCOCC2)cc1 3.43%
CCCNc1ncnc2sc(C)c(C)c12 -9.19%
CCCCn1nc(C(=O)N2CCc3ccccc32)c2ccccc2c1=O 9.32%
CN(C)CCN1CCN(c2cc(-c3cccc(Cl)c3)nc3ccnn23)CC1 3.3%
C/C(=N\OCC(=O)Nc1ccc(Br)cc1)c1cccs1 -1.35%
CCc1nc2c(OCc3ccc(C(F)(F)F)cc3)cccn2c1N(C)C(=O)CC(C)C 6.64%
COc1ccc(NS(=O)(=O)c2ccc(C)c(C(=O)NNC(=O)c3csc(N4CCOCC4)n3)c2)cc1 -2.21%
CCCOc1ccc(F)cc1-c1cc(C(=O)Nc2ccc(F)c(Cl)c2)[nH]n1 3.21%
COC(=O)[C@]1(CC(C)C)N[C@H](c2ccc(SC3CCCCC3)cc2)[C@@H]2C(=O)N(C)C(=O)[C@@H]21 4.32%
NC(=O)c1ccc(NC(=O)COC(=O)c2c3c(nc4ccccc24)/C(=C\c2ccc4c(c2)OCO4)CCC3)cc1 -10%
COc1ccnc(Oc2ccccc2)n1 0.1%
CN(C)S(=O)(=O)c1ccc(NC(=O)COC(=O)Cn2[nH]c(=O)c3ccccc3c2=O)cc1 9.38%
CS/C(=C\C(=O)c1ccco1)Nc1ccccc1Cl 12.1%
COC(=O)c1cc(NC(=O)c2cc(C(C)(C)C)nn2Cc2cccc(C)c2)ccc1N1CCOCC1 4.17%
CCCCCOC(=O)C1=C(C)Nc2nnnn2C1c1ccc(OC)c(OC)c1OC (stereo unspecified) 12.4%
Cc1ccc(S(=O)(=O)CCC(=O)OCc2ccccc2)cc1 3.4%
Cc1ccnc(NC(=O)c2ccc(Cl)c([N+](=O)[O-])c2)c1 23.3%
O=C(COc1ccc(-n2cnnn2)cc1)Nc1ccccc1Cl -4.5%
CCc1ccc2oc(=O)cc(CN3CCCCC3C)c2c1 (stereo unspecified) 10.6%
CC(NC(=O)COc1ccccc1)C(=O)NC1=NCCS1 (stereo unspecified) 0.52%
Cn1c(SCc2ccc(F)cc2)nnc1-c1ccncc1 0.33%
CCN1CCN(c2nc(Nc3cc(OC)ccc3OC)nc(Nc3cc(OC)ccc3OC)n2)CC1 12.3%
Cc1cc(=O)oc2c3c(cc(OCC(=O)NCC(O)c4ccccc4)c12)OC(C)(C)CC3 (stereo unspecified) 14.2%
NC1=NC(=O)S/C1=C\c1ccc(O)cc1 -45.1%
CC(CNc1ccc([N+](=O)[O-])c2cccnc12)Nc1c([N+](=O)[O-])cc(C(F)(F)F)cc1[N+](=O)[O-] (stereo unspecified) 7.59%
O=C(O)C(=Cc1ccc([N+](=O)[O-])cc1)CCc1ccccc1 -2.43%
O=C(OCc1ccc([N+](=O)[O-])cc1)C1CC(=O)N(Cc2ccccc2Cl)C1 (stereo unspecified) 7.18%
CCc1nc2c(OCCOc3ccccc3)cccn2c1N(C)C(=O)c1cccs1 -6.4%
Cc1cc(-c2csc(N)n2)c(C)n1-c1ccccc1 4%
Cc1ccc2c(c1)C1CN(C)CCC1N2S(=O)(=O)c1ccc(Oc2ccc([N+](=O)[O-])cc2)cc1 (stereo unspecified) 2.73%
C=CCn1c(SCC(=O)c2c(N)n(C)c(=O)n(C)c2=O)nc2sc(CC)cc2c1=O 8.69%
Brc1c(CSc2nncc3ccccc23)nc2ccccn12 0.34%
CN(C)C(CNC(=O)c1cccc(C#N)c1)c1ccco1 (stereo unspecified) 0.76%
CC(=O)Oc1ccc(-c2cccc(C(=O)N3CCCCC3)c2)cc1 -4.05%
CC[C@@H]1Cc2cc(O)ccc2C2=C1c1ccc(O)cc1C[C@H]2CC 10.4%

inhibition, active:
O=C(OCC(=O)N1CCCCCC1)c1cnc(Cl)c(Cl)c1 30.5%
CCN(CC(=O)NCCCN1CCOCC1)S(=O)(=O)c1cc(Cl)ccc1Cl 30.2%
Cc1ccc(NS(=O)(=O)c2ccc(C)c(NC(=O)COc3ccc4ccccc4c3)c2)c(C)c1 31.4%
Cc1c(Cl)cccc1NC(=O)[C@@]1(CC(=O)O)CC(/C=C/c2ccccc2)=NO1 38.9%
CN(C)C(CNC(=O)CCCOc1ccccc1)c1ccco1 (stereo unspecified) 29.7%
O=C(NC1=CC(=O)c2ccccc2C1=O)c1ccccc1 34.6%
O=C(CSc1nc2ccc(Nc3nc(N4CCOCC4)nc(N4CCOCC4)n3)cc2s1)NCc1ccco1 29.5%
COc1ccc(CCNC(=O)COC(=O)c2cnc(Cl)c(Cl)c2)cc1 39.7%
COc1ccc(CCNC(=O)c2cnc(Cl)c(Cl)c2)cc1 29.6%
O=C1/C(=C\c2ccc([N+](=O)[O-])cc2)CS(=O)(=O)C/C1=C/c1ccc([N+](=O)[O-])cc1 34.6%
COC(=O)C1=C(C(=O)OC)C(c2cc([N+](=O)[O-])ccc2O)c2sc(=O)[nH]c2S1 (stereo unspecified) 33.3%
O=C(Nc1nnc(Cc2ccc(Cl)cc2)s1)c1cccnc1 33.8%
CC(NS(=O)(=O)c1ccc(Br)cc1)C(=O)NCC1CCCO1 (stereo unspecified) 40.5%
COc1ccc(Cl)cc1-c1cc(C(=O)Nc2cc(OC)c(OC)c(OC)c2)[nH]n1 29.8%
COCCCNC(=O)/C(C#N)=C/c1c(N2CCCCCC2)nc2ccccn2c1=O 31%
CC(=O)N1CCN(S(=O)(=O)c2c(F)cc(F)c(Cl)c2F)CC1 32.7%
O=C(O)CCn1cc(/C=C/C(=O)c2ccc(Cl)cc2)c(-c2cccc(Br)c2)n1 32.5%
Cc1nnc(N/N=C/C2CC=CCC2)[nH]c1=O (stereo unspecified) 33.9%
Cc1ccc(S(=O)(=O)N(C)CC(=O)OCC(=O)Nc2ccccc2)cc1 34.1%
O=C(COC(=O)c1c2c(nc3ccccc13)CCCC2)c1ccc(Br)s1 33.9%
